Measured values published in ChEMBL document CHEMBL1132947, “Synthesis and biological evaluation of 2'-carbamate-linked and 2'-carbonate-linked prodrugs of paclitaxel: selective activation by the tumor-associated protease plasmin” (J Med Chem, 2000).
≈ marks a conversion by molar mass, not a printed value.

Assays:
Type in all cases: functional, cell-based
Settings in all cases: Homo sapiens
A498 = assay: Cytotoxicity against A498 Tumor cell line in SRB Cell viability test
Procedure, shortened: (§1)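 Human tumor cell lines exposed to (pro)drug for 5 days; growth measured by microculture sulforhodamine B assay. ID50 = concentration giving 50% growth inhibition versus untreated control cultures, reported in ng/mL. Experiments run in quadruplicate and results averaged.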

WiDr = assay: Cytotoxicity against WIDR Tumor cell line in SRB Cell viability test; procedure, shortened: as §1
IGROV-1 = assay: Cytotoxicity against IGROV Tumor cell line in SRB Cell viability test; procedure, shortened: as §1
NCI-H226 = assay: Cytotoxicity against H226 Tumor cell line in SRB Cell viability test; procedure, shortened: as §1
EVSA-T = assay: Cytotoxicity against EVSA-T Tumor cell line in SRB Cell viability test; procedure, shortened: as §1
M19-MEL = assay: Cytotoxicity against M19 Tumor cell line in SRB Cell viability test; procedure, shortened: as §1
MCF7 = assay: Cytotoxicity against MCF-7 Tumor cell line in SRB Cell viability test; procedure, shortened: as §1

CC(=O)O[C@H]1C(=O)[C@@]2(C)[C@H]([C@H](OC(=O)c3ccccc3)[C@]3(O)CC(OC(=O)[C@H](OC(=O)OCc4ccc(NC(=O)[C@H](CCCCN)NC(=O)[C@H](CC(C)C)NC(=O)[C@H](N)C(C)C)cc4)C(NC(=O)c4ccccc4)c4ccccc4)C(C)=C1C3(C)C)[C@]1(OC(C)=O)CO[C@@H]1C[C@@H]2O.Cl.Cl (stereo not given in full)
IC50 (A498): > 0.06 µg/mL
IC50 (WiDr): 0.011 µg/mL
IC50 (IGROV-1): 0.027 µg/mL
IC50 (NCI-H226): 0.016 µg/mL
IC50 (EVSA-T): 0.0093 µg/mL
IC50 (M19-MEL): 0.02 µg/mL
IC50 (MCF7): 0.0092 µg/mL

CC(=O)O[C@H]1C(=O)[C@@]2(C)[C@H]([C@H](OC(=O)c3ccccc3)[C@]3(O)CC(OC(=O)[C@H](OC(=O)N(C)CCN(C)C(=O)[C@H](CCCCN)NC(=O)[C@H](CC(C)C)NC(=O)[C@H](N)C(C)C)C(NC(=O)c4ccccc4)c4ccccc4)C(C)=C1C3(C)C)[C@]1(OC(C)=O)CO[C@@H]1C[C@@H]2O.Cl.Cl (stereo not given in full)
IC50 (A498): 0.045 µg/mL
IC50 (WiDr): 0.011 µg/mL
IC50 (IGROV-1): 0.026 µg/mL
IC50 (NCI-H226): 0.025 µg/mL
IC50 (EVSA-T): 0.0052 µg/mL
IC50 (M19-MEL): 0.024 µg/mL
IC50 (MCF7): 0.0069 µg/mL

CC(=O)O[C@H]1C(=O)[C@@]2(C)[C@H]([C@H](OC(=O)c3ccccc3)[C@]3(O)CC(OC(=O)[C@H](OC(=O)N(C)CCN(C)C(=O)[C@H](CCCCN)NC(=O)[C@H](Cc4ccccc4)NC(=O)[C@@H](C)N)C(NC(=O)c4ccccc4)c4ccccc4)C(C)=C1C3(C)C)[C@]1(OC(C)=O)CO[C@@H]1C[C@@H]2O.Cl.Cl (stereo not given in full)
IC50 (A498): 0.038 µg/mL
IC50 (WiDr): 0.01 µg/mL
IC50 (IGROV-1): 0.011 µg/mL
IC50 (NCI-H226): 0.021 µg/mL
IC50 (EVSA-T): 0.0072 µg/mL
IC50 (M19-MEL): 0.017 µg/mL
IC50 (MCF7): 0.0066 µg/mL

CC(=O)O[C@H]1C(=O)[C@@]2(C)[C@H]([C@H](OC(=O)c3ccccc3)[C@]3(O)CC(OC(=O)[C@H](OC(=O)NCCNC(=O)[C@H](CCCCN)NC(=O)[C@H](Cc4ccccc4)NC(=O)[C@@H](C)N)C(NC(=O)c4ccccc4)c4ccccc4)C(C)=C1C3(C)C)[C@]1(OC(C)=O)CO[C@@H]1C[C@@H]2O.Cl.Cl (stereo not given in full)
IC50 (A498): 0.04 µg/mL
IC50 (WiDr): 0.013 µg/mL
IC50 (IGROV-1): 0.019 µg/mL
IC50 (NCI-H226): 0.041 µg/mL
IC50 (EVSA-T): 0.011 µg/mL
IC50 (M19-MEL): 0.045 µg/mL
IC50 (MCF7): 0.016 µg/mL

CC(=O)O[C@H]1C(=O)[C@@]2(C)[C@H]([C@H](OC(=O)c3ccccc3)[C@]3(O)C[C@H](OC(=O)[C@H](O)[C@@H](NC(=O)c4ccccc4)c4ccccc4)C(C)=C1C3(C)C)[C@]1(OC(C)=O)CO[C@@H]1C[C@@H]2O [PACLITAXEL]
IC50 (A498): < 0.003 µg/mL
IC50 (WiDr): < 0.003 µg/mL
IC50 (IGROV-1): 0.01 µg/mL (≈ 11.7 nM)
IC50 (NCI-H226): < 0.003 µg/mL
IC50 (EVSA-T): < 0.003 µg/mL
IC50 (M19-MEL): < 0.003 µg/mL
IC50 (MCF7): < 0.003 µg/mL
